NR1D1 modulator: Rev-erb alpha (human) modulation. P20393. Rev-erbα–FITC-DNA binding, fluorescence polarization, 90 min. activity, % at 10 µM. actives 0.79% (n = 370,000);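 active = activity above about 14%, limit read from the data; passing the limit was not always enough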;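 also: 0% = DMSO wells with 35 nM protein and 100% = DMSO wells with 750 nM protein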
Target sequence (P20393 whole entry, looked up): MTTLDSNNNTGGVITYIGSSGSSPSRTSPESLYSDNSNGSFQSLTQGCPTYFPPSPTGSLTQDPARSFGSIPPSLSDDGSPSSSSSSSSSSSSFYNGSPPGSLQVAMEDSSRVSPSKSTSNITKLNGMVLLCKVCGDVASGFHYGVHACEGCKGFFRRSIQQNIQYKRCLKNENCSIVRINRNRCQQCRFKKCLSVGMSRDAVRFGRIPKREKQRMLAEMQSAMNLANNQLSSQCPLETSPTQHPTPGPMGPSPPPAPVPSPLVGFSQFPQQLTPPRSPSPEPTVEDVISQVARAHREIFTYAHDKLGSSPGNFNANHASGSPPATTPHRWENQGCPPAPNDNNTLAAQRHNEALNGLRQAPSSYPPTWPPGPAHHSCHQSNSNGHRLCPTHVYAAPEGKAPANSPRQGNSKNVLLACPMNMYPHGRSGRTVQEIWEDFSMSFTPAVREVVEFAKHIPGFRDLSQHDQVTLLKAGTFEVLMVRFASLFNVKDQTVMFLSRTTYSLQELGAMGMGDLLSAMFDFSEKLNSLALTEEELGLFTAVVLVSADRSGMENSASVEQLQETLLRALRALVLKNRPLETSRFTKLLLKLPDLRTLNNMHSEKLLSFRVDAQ
PG9 binder: binds the HIV-1 gp120 antibody PG9; TR-FRET gp120-PG9 antibody binding; inhibition, % at 6.7 µM; actives 0.43% (n = 360,000); AID 624416; in the data active = inhibition above about 8.5%
NR2E3 ag-1: human photoreceptor-specific nuclear receptor agonism; Q9Y5X4; CHO-S Gal4-NCOR/VP16-NR2E3 two-hybrid, luciferase; inhibition of corepressor binding, % at 3.98 µM; actives 0.35% (n = 360,000); AID 602229;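 active = inhibition above the mean of all tested compounds plus 3 SD, cut at about 70% in these data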;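 also: 0% = DMSO with NR2E3 transfected cells and 100% = cells lacking NR2E3 construct; higher means lower luciferase signal from less NR2E3 corepressor binding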
NR2E3 ag-2: agonists of human nuclear receptor NR2E3; Q9Y5X4; GST-NR2E3/biotin-RetCOR TR-FRET, 1536-well; inhibition of corepressor binding, % at 4.78 µM; actives 0.12% (n = 320,000);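 active = percent inhibition above the cutoff of mean plus 3 SD of all tested compounds, set per screening campaign, cut at about 20% in these data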;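 also: 0% = DMSO wells and 100% = biotin wells as full block of FRET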
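Test system: GST-NR2E3 and biotin-RetCOR proteins | Quantity: 1.35 nM GST-tagged NR2E3 final | Medium: Tris pH 7.5 | Also added: 7 nM biotin-RetCOR | Dosing: Compound at 4.8 µM, single dose | Timing: 5 h at 4 °C | Detection: Time-resolved FRET | Read-out basis: Percent inhibition | Benchmarks: Biotin wells as high control, 0.6% DMSO wells as low control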
VLA-4 inh: inhibition in a human VLA-4 binding assay; inhibition, % (about 7 µM as worked out from the volumes in the protocol); P13612; actives 0.2% (n = 330,000); VLA-4 expressing cells, ligand binding flow cytometry; AID 2557; in the data active = inhibition above about 50%
NR2E3 ag confirm: NR2E3 agonism confirmed in two-hybrid assay. AID 624378. CHO-S mammalian two-hybrid NR2E3-NCOR, luciferase luminescence. actives 51% (n = 2,300). inhibition, % at 3.98 µM. shares compounds with NR2E3 ag-1;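 active = average inhibition above a cutoff equal to the mean inhibition of all tested compounds plus one SD, cut at about 70% in these data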;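 also: 0% = DMSO in NR2E3 cells and 100% = DMSO in cells lacking NR2E3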
VP16 counter: reduces GAL4-VP16 reporter signal in NR2E3 counterscreen; CHO-S GAL4-VP16 luciferase reporter, luminescence; inhibition, % at 3.98 µM; shares compounds with NR2E3 ag-1; actives 29% (n = 2,300);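 active = mean inhibition above a cutoff equal to the average over all tested compounds plus one standard deviation, cut at about 70% in these data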;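 also: luciferase from a UAS reporter driven by GAL4-VP16 transactivation; 0% = DMSO with VP16-transfected cells and 100% = DMSO with cells lacking VP16; higher means less reporter light so more repression of VP16 activity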
The depositor's hits bear a star; nt = no result shown. Hits are enriched below; roughly 1.6% of the tested compounds scored in any of these assays.

SMILES | NR1D1 modulator | PG9 binder | NR2E3 ag-1 | NR2E3 ag-2 | VLA-4 inh | NR2E3 ag confirm | VP16 counter
NC(=O)c1ccc(-c2c(-c3ccccc3)sc3ccccc23)cc1 | 1 | 0 | -32 | 0 | 2 | nt | nt
CC(=O)c1c(C)[nH]c(C(=O)OCC(=O)Nc2ccc(C)cc2[N+](=O)[O-])c1C | -4 | 2 | 82* | 5 | 34 | 98* | 90*
Cc1ccccc1NC(=O)CSc1nc(COc2ccccc2)nc2ccccc12 | -2 | 2 | 12 | 1 | 7 | nt | nt
COc1ccc(C)cc1NC(=O)NC1CC(=O)N(c2ccc3c(c2)OCCO3)C1 (centres undefined) | 2 | 0 | 72* | nt | nt | 78* | 11
CCCc1cc(=O)n2nc(N3CCC(C(=O)N4CCN(c5ccc(OC)cc5)CC4)CC3)sc2n1 | 4 | -1 | 69 | 0 | -8 | 75* | 55
COCc1nnc(NC(=O)c2ccc(S(=O)(=O)N(CC(C)C)CC(C)C)cc2)o1 | 12 | -2 | 77* | -1 | 2 | 89* | 28
CCSc1nc2sc3c(c2c(=O)[nH]1)CC(C)(CC)OC3 (centres undefined) | -1 | 0 | 8 | -3 | -6 | nt | nt
O=C(Nc1cccnc1Cl)c1cc2c(s1)-c1ccccc1OC2 | 13 | 2 | -33 | 1 | 8 | nt | nt
[O-][n+]1c2c(c3c4non(O)c4ccc31)CCCC2 | 0 | -3 | 70 | -3 | -1 | 65 | 36
Cc1ccc(C(=O)NNC(=S)NC(=O)c2ccc(Cl)cc2Cl)cc1 | -1 | 3 | 54 | 2 | -4 | 48 | 29
O=C(C(=O)N1CCN(C(=O)Cc2ccccc2)CC1)c1cccc(C(F)(F)F)c1 | 1 | -1 | nt | nt | nt | nt | nt
S=C1NCCc2ccc(Cl)cc2C1c1ccccc1 (centres undefined) | 0 | -1 | 61 | 3 | 7 | 43 | 21
C[C@]12CCC(=O)C=C1CCC1C2[C@@H](O)C[C@@]2(C)C1CC[C@]2(O)C(=O)COC(=O)CCC(=O)O (some centres undefined) | 0 | nt | nt | nt | nt | nt | nt
O=C(CSc1nnc(SCc2cccc3ccccc23)s1)c1ccc(F)cc1 | -8 | nt | nt | nt | nt | nt | nt
C=C1C(=O)[C@@]23[C@H](O)C[C@@H]4C(C)(C)CC[C@H](O)[C@]4(C)[C@@H]2C[C@H](O)[C@@H]1[C@H]3O | 3 | 1 | 21 | 0 | 2 | nt | nt
O=C(Nc1cccc(OC(F)(F)F)c1)C1Cc2c(-c3ccc4c(c3)OCO4)ccnc2O1 (centres undefined) | -3 | -1 | 81* | nt | nt | 82* | 19
CC(=O)/C(N=Nc1ccc2c(c1)OCCO2)=C(\C)O | -2 | -3 | 52 | -2 | -12 | 31 | 12
Cc1nn(Cc2ccc(C(=O)NC(C)(C)C)o2)c(C)c1Br | 1 | -1 | 57 | -2 | 7 | 61 | 63
CCN1/C(=C/C(C)=C/c2sc3ccccc3[n+]2CC)Sc2ccccc21 | -10 | -25 | 92* | -18 | nt | 100* | 95*
COC(=O)[C@H]1C[C@]2(C(/C=C(\C)CCC=C(C)C)S(=O)(=O)c3ccccc3)c3ccccc3N[C@H]2N1 (some centres undefined) | -4 | nt | nt | nt | nt | nt | nt
N#Cc1c(Cl)nsc1NC(=O)c1ccccc1 | -5 | 1 | 85* | 4 | 33 | 99* | 88*
OC(c1ccccc1)(c1ccccc1)C1CCN(CCCNc2ccccc2F)CC1 | -2 | nt | nt | nt | nt | nt | nt
CCc1ccc(-c2nc(CSCC(=O)NCc3ccco3)c(C)o2)cc1 | 2 | -3 | 101* | nt | nt | 96* | 96*
Cc1cc(C)nc(NC(=S)Nc2ccc(Br)cc2Cl)c1 | 2 | -2 | -10 | -2 | 1 | nt | nt
O=C(Nc1ccc([N+](=O)[O-])cc1)Nc1ccc(OC(F)F)c(Cl)c1 | 4 | 0 | 98* | 6 | -2 | 99* | 94*
SMILES | NR1D1 modulator | PG9 binder | NR2E3 ag-1 | NR2E3 ag-2 | VLA-4 inh | NR2E3 ag confirm | VP16 counter
Cc1ccnc(NC(=O)C2CCCN(S(=O)(=O)c3ccc4[nH]c(=O)ccc4c3)C2)c1 (centres undefined) | -6 | 0 | -8 | 1 | 13 | nt | nt
O=C(CSc1nnc(-c2cccnc2)n1-c1ccccc1)Nc1ccc(OCc2ccccc2)cc1 | -1 | nt | nt | nt | nt | nt | nt
CN(C)c1nc(=NCc2cccs2)ss1 | 9 | 1 | 97* | nt | nt | 23 | -10
O=C(COC(=O)c1ccc(Cl)cc1O)Nc1cccnc1Cl | 3 | 1 | -43 | -1 | 0 | nt | nt
CCCOc1ccc(Cn2cnc3ccccc32)cc1 | -4 | 0 | 56 | -4 | 3 | 78* | 59
COc1cccc(S(=O)(=O)Nc2ccc(C(=O)Nc3ccncc3)cc2)c1 | 5 | 4 | 3 | -1 | -26 | nt | nt
COc1ccc(COC(=O)c2cc([N+](=O)[O-])ccc2N2CCOCC2)cc1F | 0 | -1 | 48 | -3 | 8 | 15 | 28
Cc1ccc(NC(=O)c2ccccc2NS(=O)(=O)c2ccc(Cl)s2)cc1 | 4 | -1 | 95* | 1 | 17 | 97* | 79*
CCOc1ccccc1NC(=O)C1CCCN1S(=O)(=O)c1ccccc1C(F)(F)F (centres undefined) | -2 | 0 | -6 | -2 | -11 | nt | nt
Cc1ccc(Sc2cc(C)nc(-c3ccccn3)n2)cc1 | 5 | 0 | 86* | -2 | 6 | -6 | -24
CCOC(=O)C1=C[C@@H](C(C)(C)C)N(S(=O)(=O)c2ccc([N+](=O)[O-])cc2)[C@H]1c1cccc(Cl)c1 | 6 | 0 | nt | nt | nt | nt | nt
c1ccc(CSc2ncccc2-c2nc3ccccc3[nH]2)cc1 | 3 | nt | nt | nt | nt | nt | nt
CCc1[nH]nc(C(=O)N2CCCC(C(=O)c3cccc(C(F)(F)F)c3)C2)c1C (centres undefined) | -5 | -3 | 49 | -4 | -3 | 20 | 31
O=C(NCc1n[nH]c(=S)n1-c1ccc(Br)cc1)c1ccc(S(=O)(=O)N2CCCCC2)cc1 | 3 | -4 | -14 | 2 | 0 | nt | nt
O=C(NCCCc1ccccc1)OC1CCC12CCC(c1ccccc1)CC2 (centres undefined) | 5 | nt | nt | nt | nt | nt | nt
COCCn1c(C)cc(C2=NNC(=Nc3ccccc3F)SC2)c1C | 0 | -1 | 88* | 0 | -2 | 57 | 40
CC(=O)O[C@]1(C(C)=O)CCC2C3C=C(C)C4=CC(=O)CCC4(C)C3CCC21C (some centres undefined) | -4 | nt | nt | nt | nt | nt | nt
